Test [1] has as its target Histone acetyltransferase p300 (Homo sapiens, UniProt Q09472). As to the kind of experiment: Inhibition of p300 (unknown origin) using H3 peptide and acetyl-coA as substrate by fluorometric assay. A digest of the protocol: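 Fluorometric HAT kit assay with recombinant p300 core domain as enzyme and acetyl-CoA plus H3 histone peptide as substrates. Effectors were tested at 1 and 5 μM. HeLa nuclear extract served as positive control, and 0.5% DMSO was set as 100% activity.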

The subject of the next test is A549. As to the kind of experiment: Antiproliferative activity against human A549 cells at 0.1 to 10 uM after 96 hrs by WST8 assay. It counts as functional, cell-based. Put shortly: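 Cells seeded at 5×10^3 per well and grown 24 h at 37°C, 5% CO2. A549 medium was DMEM with 10% FBS and 2 mM L-glutamine. SW620 medium had 10% FBS and 1% penicillin/streptomycin. Medium was then replaced with conjugate at 0.1, 1, 5 or 10 μM for 96 h. WST-8 reagent was added and absorbance read at 450 nm. Results are mean ± SD.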
On the technique in general: Tetrazolium assays rely on reduction of a dye to a coloured formazan, in cell work by metabolically active cells.

Test [2] relates to dsDNA. In words: Binding affinity to 5'-ACTTATCCACTATAGA-3'/3'-TGAATAGGTGATATCT-5' dsDNA (unknown origin) assessed as change in melting temperature at 2.5 uM by spectrophotometric method. It counts as nucleic-acid assay.
Test [3] concerns dsDNA. In words: Binding affinity to 5'-ACTTATTCCATATAGA-3'/3'-TGAATAAGGTATATCT-5' dsDNA (unknown origin) assessed as change in melting temperature at 2.5 uM by spectrophotometric method. It counts as nucleic-acid assay.

Calls of active or inactive are those of the source. The calls are words filed in the database; no cut-off is given here.

Chain of Histone acetyltransferase p300 (Q09472 whole entry, the tested form may be a part): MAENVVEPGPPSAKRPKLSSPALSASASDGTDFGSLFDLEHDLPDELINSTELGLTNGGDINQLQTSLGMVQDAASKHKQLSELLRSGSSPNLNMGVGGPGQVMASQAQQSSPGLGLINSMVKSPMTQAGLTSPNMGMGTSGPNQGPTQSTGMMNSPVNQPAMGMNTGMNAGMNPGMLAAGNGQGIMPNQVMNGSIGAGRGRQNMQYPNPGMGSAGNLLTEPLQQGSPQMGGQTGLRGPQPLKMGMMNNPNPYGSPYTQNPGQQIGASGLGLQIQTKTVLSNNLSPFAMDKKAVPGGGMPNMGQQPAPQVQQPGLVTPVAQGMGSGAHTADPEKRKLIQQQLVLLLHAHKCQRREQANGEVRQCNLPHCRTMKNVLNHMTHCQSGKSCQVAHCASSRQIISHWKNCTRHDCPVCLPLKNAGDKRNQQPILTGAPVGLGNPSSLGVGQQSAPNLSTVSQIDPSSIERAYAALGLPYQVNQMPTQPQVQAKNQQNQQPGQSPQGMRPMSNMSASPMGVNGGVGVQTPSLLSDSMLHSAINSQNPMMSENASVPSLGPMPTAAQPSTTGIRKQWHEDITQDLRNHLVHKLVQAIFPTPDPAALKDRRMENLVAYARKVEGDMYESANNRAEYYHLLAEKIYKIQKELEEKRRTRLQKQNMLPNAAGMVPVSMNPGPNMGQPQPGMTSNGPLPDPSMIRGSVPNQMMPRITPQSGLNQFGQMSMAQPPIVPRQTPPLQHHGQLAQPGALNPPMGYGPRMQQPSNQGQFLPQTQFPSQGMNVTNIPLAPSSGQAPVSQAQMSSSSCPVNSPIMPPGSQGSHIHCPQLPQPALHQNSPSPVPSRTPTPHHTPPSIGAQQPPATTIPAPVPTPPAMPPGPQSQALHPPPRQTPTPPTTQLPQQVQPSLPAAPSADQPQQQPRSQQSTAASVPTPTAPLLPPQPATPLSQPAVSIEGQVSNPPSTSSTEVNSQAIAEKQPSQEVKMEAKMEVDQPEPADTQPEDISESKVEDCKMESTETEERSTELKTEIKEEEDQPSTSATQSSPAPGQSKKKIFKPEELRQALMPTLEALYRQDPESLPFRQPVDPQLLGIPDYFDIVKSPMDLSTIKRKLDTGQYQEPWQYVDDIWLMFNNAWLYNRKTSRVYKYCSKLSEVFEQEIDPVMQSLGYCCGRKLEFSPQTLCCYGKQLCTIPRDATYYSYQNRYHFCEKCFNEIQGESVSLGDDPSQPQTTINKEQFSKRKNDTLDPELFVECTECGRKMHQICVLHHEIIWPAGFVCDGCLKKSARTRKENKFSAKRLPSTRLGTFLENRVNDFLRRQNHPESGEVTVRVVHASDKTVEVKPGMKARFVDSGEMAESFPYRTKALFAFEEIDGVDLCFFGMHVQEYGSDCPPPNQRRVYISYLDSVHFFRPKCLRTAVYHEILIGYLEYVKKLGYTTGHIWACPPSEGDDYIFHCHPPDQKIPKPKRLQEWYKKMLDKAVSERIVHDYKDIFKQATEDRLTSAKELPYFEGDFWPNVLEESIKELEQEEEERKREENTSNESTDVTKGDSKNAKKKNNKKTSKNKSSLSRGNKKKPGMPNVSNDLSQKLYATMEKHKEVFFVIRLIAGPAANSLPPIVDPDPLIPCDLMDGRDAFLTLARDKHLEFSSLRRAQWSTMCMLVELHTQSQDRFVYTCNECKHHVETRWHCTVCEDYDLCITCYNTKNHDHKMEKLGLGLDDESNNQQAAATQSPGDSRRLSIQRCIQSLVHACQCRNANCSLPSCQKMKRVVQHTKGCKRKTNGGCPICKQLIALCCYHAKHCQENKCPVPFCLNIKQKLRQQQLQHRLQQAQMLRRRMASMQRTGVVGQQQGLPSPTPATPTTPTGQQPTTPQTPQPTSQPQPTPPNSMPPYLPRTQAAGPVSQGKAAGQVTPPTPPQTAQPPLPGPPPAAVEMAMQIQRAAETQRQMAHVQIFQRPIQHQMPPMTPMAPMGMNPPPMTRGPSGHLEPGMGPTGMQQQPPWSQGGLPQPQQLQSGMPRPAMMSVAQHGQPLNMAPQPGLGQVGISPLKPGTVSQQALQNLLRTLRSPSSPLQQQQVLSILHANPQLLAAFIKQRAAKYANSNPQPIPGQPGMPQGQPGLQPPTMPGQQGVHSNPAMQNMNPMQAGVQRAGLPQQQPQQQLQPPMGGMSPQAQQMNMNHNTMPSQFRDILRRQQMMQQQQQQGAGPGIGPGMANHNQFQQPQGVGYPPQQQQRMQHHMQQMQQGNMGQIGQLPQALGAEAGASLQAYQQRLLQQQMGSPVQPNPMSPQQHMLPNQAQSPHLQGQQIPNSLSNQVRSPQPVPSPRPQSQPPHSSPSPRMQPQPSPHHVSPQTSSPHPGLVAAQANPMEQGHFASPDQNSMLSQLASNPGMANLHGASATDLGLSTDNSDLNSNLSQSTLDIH

For the molecule `CCCCCCCCCCCCCCOc1cc(OCCCCCC(=O)NCCC(=O)Nc2cc(C(=O)Nc3cn(C)c(C(=O)Nc4cn(C)c(C(=O)Nc5cc(C(=O)NCCCC(=O)Nc6cc(C(=O)Nc7cc(C(=O)Nc8cc(C(=O)Nc9cc(C(=O)O)n(C)c9)n(C)c8)n(C)c7)n(C)c6)n(C)c5)n4)n3)n(C)c2)cc(O)c1C(=O)O`, in test [1], the inhibition result was “Dose-dependent effect”.
What is called ΔTm is the change in melting temperature against a reference sample. The term IC50 denotes the concentration needed to halve the response being measured. Lower therefore signals greater potency in that assay. Consider `CC1=NN(c2ccc(C(=O)NCCC(=O)NCCC(=O)Nc3cc(C(=O)Nc4cn(C)c(C(=O)Nc5cn(C)c(C(=O)Nc6cc(C(=O)NCCCC(=O)Nc7cc(C(=O)Nc8cc(C(=O)Nc9cc(C(=O)Nc%10cc(C(=O)NCCCN(C)C)n(C)c%10)n(C)c9)n(C)c8)n(C)c7)n(C)c6)n5)n4)n(C)c3)cc2)C(=O)/C1=C/c1ccc(-c2cc(C)c(C)cc2[N+](=O)[O-])o1`, for which the outcome with A549 was Active. Also, the ΔTm in the test with dsDNA [2] is 11 °C; in the test on dsDNA [3] it was 16.9 °C. Further, the IC50 in test [1] lay in the range of 3.9 to 4.2 µM.
In the case of `CC1=NN(c2ccc(C(=O)NCCOCCOCC(=O)NCCOCCOCC(=O)Nc3cc(C(=O)Nc4cn(C)c(C(=O)Nc5cn(C)c(C(=O)Nc6cc(C(=O)NCCCC(=O)Nc7cc(C(=O)Nc8cc(C(=O)Nc9cc(C(=O)Nc%10cc(C(=O)NCCCN(C)C)n(C)c%10)n(C)c9)n(C)c8)n(C)c7)n(C)c6)n5)n4)n(C)c3)cc2)C(=O)/C1=C/c1ccc(-c2cc(C)c(C)cc2[N+](=O)[O-])o1`, the outcome with A549 was Active. Also, the ΔTm in the test with dsDNA [2] came to 12.2 °C; in the test with dsDNA [3] it was 18.4 °C. In test [1], this molecule registered an IC50 of 3.9 to 4.2 µM.
As to `CCCCCCCCCCCCCCOc1cc(OCCCCCC(=O)NCCC(=O)Nc2cc(C(=O)Nc3cn(C)c(C(=O)Nc4cn(C)c(C(=O)Nc5cc(C(=O)NCCCC(=O)Nc6cc(C(=O)Nc7cc(C(=O)Nc8cc(C(=O)Nc9cc(C(=O)NCCCN(C)C)n(C)c9)n(C)c8)n(C)c7)n(C)c6)n(C)c5)n4)n3)n(C)c2)cc(O)c1C(=O)O`, the inhibition result in test [1] is “Dose-dependent effect”.

The record behind these values is ChEMBL document CHEMBL4190249, “Antiproliferative and apoptotic activities of sequence-specific histone acetyltransferase inhibitors” (Eur J Med Chem, 2017).
